Measured values: ChEMBL document CHEMBL3286372, “Design, synthesis and structure-activity relationship of novel semi-synthetic flavonoids as antiproliferative agents” (2014)

Legend:
[1] = Growth inhibition of human OVCAR4 cells after 48 hrs by coulter counting analysis; assay type: functional; details: OVCAR-4, 48 h
Outline: (§1)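 Five-dose NCI-60 follow-up, 0.01–100 µM, made from DMSO stock in buffered saline (final DMSO <1%), in duplicate wells. Cells in RPMI 1640 with 10% FBS at 6×10^4 cells/ml, 37 °C, 5% CO2, 48 h. Cells diluted tenfold in saline, Coulter-counted and corrected for dilution. GI50, TGI and LC50 taken from log concentration–percent growth curves.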

[2] = test system: SK-OV-3; assay: Growth inhibition of human SKOV3 cells after 48 hrs by coulter counting analysis; assay type: functional; details: SK-OV-3, 48 h; outline: as §1
[3] = test system: ACHN; assay: Growth inhibition of human ACHN cells after 48 hrs by coulter counting analysis; assay type: functional
Outline: (§2)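 NCI five-dose screen at 0.01-100 µM, diluted from DMSO stocks in buffered saline (final DMSO <1%). Cells at 6×10^4 cells/ml in RPMI 1640 with 10% FBS, in duplicate wells, at 37 °C under 5% CO2 for 48 h. Cells diluted tenfold in saline and Coulter-counted. GI50, TGI and LC50 taken from log concentration-growth inhibition curves.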

[4] = test system: CAKI-1; assay: Growth inhibition of human CAKI-1 cells after 48 hrs by coulter counting analysis; assay type: functional; details: CAKI-1, 48 h; outline: as §2
[5] = test system: TK-10; assay: Growth inhibition of human TK10 cells after 48 hrs by coulter counting analysis; assay type: functional; details: TK-10, 48 h
Outline: (§3)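 NCI five-dose screen, 0.01-100 µM, from DMSO stocks diluted in buffer saline (final DMSO <1%). Cells grown in RPMI 1640 + 10% FBS, seeded at 6×10^4 cells/ml, in duplicate wells. Exposure 48 h at 37 °C, 5% CO2. Cells diluted 10-fold in saline and counted by Coulter counter. GI50 derived from log concentration–percent growth inhibition curves. Controls carried matching PBS/saline/DMSO.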

[6] = test system: PC-3; assay: Growth inhibition of human PC3 cells after 48 hrs by coulter counting analysis; assay type: functional; details: PC-3, 48 h; outline: as §1
[7] = test system: MCF7; assay: Growth inhibition of human MCF7 cells after 48 hrs by coulter counting analysis; assay type: functional; details: MCF7, 48 h; outline: as §2
[8] = test system: T47D; assay: Growth inhibition of human T47D cells after 48 hrs by coulter counting analysis; assay type: functional; outline: as §1
[9] = test system: MDA-MB-468; assay: Growth inhibition of human MDA-MB-468 cells after 48 hrs by coulter counting analysis; assay type: functional; details: MDA-MB-468, 48 h; outline: as §1
[10] = Growth inhibition of human NCI60 cells after 48 hrs by coulter counting analysis; assay type: functional; details: NCI60, 48 h
Outline: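 Five-dose screen (0.01-100 µM, DMSO-solubilized, under 1% DMSO final), cells in RPMI 1640 + 10% FBS at 6×10^4 cells/ml, duplicate wells, 37 °C, 5% CO2, 48 h. Cells then diluted tenfold in saline and counted by Coulter counter with dilution correction. Controls held buffer/saline/DMSO at matching dilutions. GI50 derived from log concentration-percent growth inhibition curves.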

[11] = target: Cyclin-dependent kinase 2/cyclin E1 (Homo sapiens) (UniProt P24864+P24941); assay: Inhibition of CDK2/Cyclin E1 (unknown origin) at 20 uM after 30 mins by scintillation counting analysis relative to control; assay type: protein-complex assay
Outline: (§4)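 Recombinant kinases, cloned, expressed and purified in-house. Radiometric ³³P-ATP assay with kinase at ~10-50 nM final and 1-5 µg peptide or protein substrate. Compound at 20 µM final, in duplicate. Reaction started by adding ATP, run 30 min at ambient temperature, then spotted on P81 phosphocellulose. Plates washed in 1% phosphoric acid and counted by scintillation. No-substrate blank subtracted. Result is mean % activity change versus DMSO control.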

[12] = target: Cyclin-dependent kinase 4/cyclin D1 (Homo sapiens) (UniProt P11802+P24385); assay: Inhibition of CDK4/Cyclin D1 (unknown origin) at 20 uM after 30 mins by scintillation counting analysis relative to control; assay type: protein-complex assay; outline: as §4
[13] = test system: K562; assay: Growth inhibition of human K562 cells after 48 hrs by coulter counting analysis; assay type: functional; details: K562, 48 h; outline: as §2
[14] = test system: RPMI-8226; assay: Growth inhibition of human RPMI8226 cells after 48 hrs by coulter counting analysis; assay type: functional; details: RPMI-8226, 48 h; outline: as §1
[15] = test system: A549; assay: Growth inhibition of human A549/ATCC cells after 48 hrs by coulter counting analysis; assay type: functional; details: A549, 48 h; outline: as §2
[16] = test system: HOP-62; assay: Growth inhibition of human HOP62 cells after 48 hrs by coulter counting analysis; assay type: functional; details: HOP-62, 48 h; outline: as §2
[17] = test system: NCI-H226; assay: Growth inhibition of human NCI-H226 cells after 48 hrs by coulter counting analysis; assay type: functional; details: NCI-H226, 48 h; outline: as §1
[18] = test system: NCI-H23; assay: Growth inhibition of human NCI-H23 cells after 48 hrs by coulter counting analysis; assay type: functional; details: NCI-H23, 48 h; outline: as §1
[19] = test system: NCI-H322M; assay: Growth inhibition of human NCI-H322M cells after 48 hrs by coulter counting analysis; assay type: functional; outline: as §1
[20] = test system: NCI-H522; assay: Growth inhibition of human NCI-H522 cells after 48 hrs by coulter counting analysis; assay type: functional; details: NCI-H522, 48 h; outline: as §1
[21] = test system: COLO 205; assay: Growth inhibition of human COLO205 cells after 48 hrs by coulter counting analysis; assay type: functional; details: COLO 205, 48 h; outline: as §2
[22] = Growth inhibition of human HCC2998 cells after 48 hrs by coulter counting analysis; assay type: functional; details: HCC 2998, 48 h; outline: as §2
[23] = test system: HCT-116; assay: Growth inhibition of human HCT116 cells after 48 hrs by coulter counting analysis; assay type: functional; details: HCT-116, 48 h; outline: as §2
[24] = Growth inhibition of human HCT15 cells after 48 hrs by coulter counting analysis; assay type: functional; details: HCT-15, 48 h; outline: as §2
[25] = test system: HT-29; assay: Growth inhibition of human HT-29 cells after 48 hrs by coulter counting analysis; assay type: functional; details: HT-29, 48 h; outline: as §2
[26] = Growth inhibition of human SF295 cells after 48 hrs by coulter counting analysis; assay type: functional; details: SF-295, 48 h; outline: as §1
[27] = test system: SNB-75; assay: Growth inhibition of human SNB75 cells after 48 hrs by coulter counting analysis; assay type: functional; details: SNB-75, 48 h; outline: as §1
[28] = test system: MDA-MB-435; assay: Growth inhibition of human MDA-MB-435 cells after 48 hrs by coulter counting analysis; assay type: functional; details: MDA-MB-435, 48 h; outline: as §2
[29] = test system: SK-MEL-28; assay: Growth inhibition of human SK-MEL-28 cells after 48 hrs by coulter counting analysis; assay type: functional; details: SK-MEL-28, 48 h; outline: as §1
[30] = test system: SK-MEL-5; assay: Growth inhibition of human SK-MEL-5 cells after 48 hrs by coulter counting analysis; assay type: functional; details: SK-MEL-5, 48 h; outline: as §1
[31] = Growth inhibition of human UACC257 cells after 48 hrs by coulter counting analysis; assay type: functional; details: UACC-257, 48 h; outline: as §3
[32] = test system: IGROV-1; assay: Growth inhibition of human IGROV1 cells after 48 hrs by coulter counting analysis; assay type: functional; details: IGROV-1, 48 h; outline: as §2
[33] = Growth inhibition of human OVCAR3 cells after 48 hrs by coulter counting analysis; assay type: functional; details: OVCAR-3, 48 h; outline: as §1
[34] = Growth inhibition of human UO31 cells after 48 hrs by coulter counting analysis; assay type: functional; details: UO-31, 48 h; outline: as §3
[35] = Growth inhibition of human SF539 cells after 48 hrs by coulter counting analysis; assay type: functional; details: SF-539, 48 h; outline: as §1
[36] = read-out: LC50 (the source's name)

| Structure (SMILES) | GI50 [1] | GI50 [2] | GI50 [3] | GI50 [4] | GI50 [6] | GI50 [7] | GI50 [8] | GI50 [9] | LC50 [10] | TGI [10] | inhibition [11] | inhibition [12] | GI50 [13] | GI50 [14] | GI50 [15] | GI50 [16] | GI50 [17] | GI50 [18] | GI50 [19] | GI50 [20] | further results |
| --- | --- | --- | --- | --- | --- | --- | --- | --- | --- | --- | --- | --- | --- | --- | --- | --- | --- | --- | --- | --- | --- |
| COc1c2occc2c(OC)c2c(=O)c(CN3CCOCC3)c(/C=C/c3ccc(Cl)cc3)oc12 | 2750 nM | 3560 nM | 2470 nM | 2450 nM | 2500 nM | 2100 nM | 4310 nM | 2120 nM | 87100 nM | 33100 nM | 0% | 6% | 3280 nM | 1940 nM | 2850 nM | 3240 nM | 2790 nM | 3000 nM | 2540 nM | 1770 nM | GI50 [5]: 5320 nM; GI50 [21]: 2760 nM; GI50 [22]: 2850 nM; GI50 [23]: 2920 nM; GI50 [24]: 2780 nM; GI50 [25]: 2690 nM; GI50 [26]: 2010 nM; GI50 [27]: 2410 nM; GI50 [28]: 2050 nM; GI50 [29]: 2170 nM; GI50 [30]: 1240 nM; GI50 [31]: 2350 nM; GI50 [32]: 1940 nM; GI50 [33]: 2340 nM |
| COc1c2occc2c(OC)c2c(=O)c(CN3CCOCC3)c(/C=C/c3ccc(N(C)C)cc3)oc12 | 2470 nM | 2720 nM | 2160 nM | 1890 nM | 1690 nM | 1880 nM | 2210 nM | 1760 nM | 60200 nM | 5240 nM | 0% | 12% | 1850 nM | 1490 nM | 2830 nM | 2330 nM | 2060 nM | 2560 nM | 1650 nM | 1830 nM | GI50 [5]: 2460 nM; GI50 [34]: 1430 nM; GI50 [21]: 1660 nM; CC50 [21, 36]: 5870 nM; GI50 [22]: 2620 nM; GI50 [23]: 2110 nM; GI50 [24]: 2250 nM; GI50 [25]: 2200 nM; CC50 [25, 36]: 6680 nM; GI50 [26]: 1820 nM; GI50 [27]: 1390 nM; LC50 [27]: 5750 nM; GI50 [28]: 2050 nM; GI50 [29]: 2300 nM; GI50 [30]: 1090 nM; CC50 [30, 36]: 4990 nM; GI50 [31]: 2540 nM; GI50 [32]: 1790 nM; GI50 [33]: 1760 nM |
| COc1ccc(-c2cc(=O)c3c(OC)c4ccoc4c(/C=C/C=O)c3o2)cc1 | 3800 nM | 4730 nM | 19300 nM | 5030 nM | 2580 nM | 1630 nM | 2030 nM | 3580 nM | 72400 nM | 26300 nM | 0% | 0% | 2800 nM | 1370 nM | 18500 nM | 2980 nM | 2930 nM | 2800 nM | 5060 nM | 34600 nM | GI50 [34]: 3170 nM; GI50 [21]: 27600 nM; GI50 [22]: 13700 nM; GI50 [23]: 1060 nM; GI50 [24]: 1730 nM; GI50 [25]: 18100 nM; GI50 [26]: 3400 nM; GI50 [35]: 4140 nM; GI50 [27]: 3130 nM; GI50 [28]: 2810 nM; GI50 [29]: 2520 nM; GI50 [30]: 1690 nM; GI50 [31]: 3630 nM; GI50 [32]: 13600 nM; GI50 [33]: 3920 nM |
